Among the data in ChEMBL document CHEMBL1759918, “2-Substituted 5,6-dimethyl-3-phenylsulfonyl-pyrazolo[1,5-a]pyrimidines: new series of highly potent and specific serotonin 5-HT6 receptor antagonists” (Eur J Med Chem, 2011) are Ki values, retold here.

The experiment has as its target 5-hydroxytryptamine receptor 6 (Homo sapiens, UniProt P50406). The experiment in a line: Antagonist activity at human recombinant 5HT6 receptor expressed in HEK293 cells assessed as inhibition of serotonin-induced cAMP production after 2 hrs. Type of experiment: functional, cell-based. In outline: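 Tetracycline-induced (1 ug/mL, day before) T-Rex HEK cells expressing 5-HT6R, EDTA-harvested, in HBSS/5 mM HEPES pH 7.4/0.05% BSA with IBMX; ~4000 cells/well. Compound premixed with serotonin (final 10 nM, 0.32% DMSO), 2 h; cAMP by LANCE kit. Duplicates; 4-parameter IC50; Ki = IC50/(1+[Ag]/EC50), serotonin EC50 measured on same plates.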
On the technique in general: cAMP levels reflect the balance of adenylyl cyclase and phosphodiesterase activity.

Sequence of 5-hydroxytryptamine receptor 6 (P50406 whole entry): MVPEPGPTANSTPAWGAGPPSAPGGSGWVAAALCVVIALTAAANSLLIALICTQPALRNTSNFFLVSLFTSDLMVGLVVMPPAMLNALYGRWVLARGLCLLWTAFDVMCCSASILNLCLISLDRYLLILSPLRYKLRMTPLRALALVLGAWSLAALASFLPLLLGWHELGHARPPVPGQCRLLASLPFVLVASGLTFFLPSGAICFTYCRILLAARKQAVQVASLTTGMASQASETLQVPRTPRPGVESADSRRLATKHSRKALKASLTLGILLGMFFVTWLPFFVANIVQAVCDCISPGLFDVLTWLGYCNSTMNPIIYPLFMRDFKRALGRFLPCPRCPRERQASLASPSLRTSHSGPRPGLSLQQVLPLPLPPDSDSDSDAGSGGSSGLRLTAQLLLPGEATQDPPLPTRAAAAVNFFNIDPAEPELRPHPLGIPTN

The term Ki denotes the equilibrium dissociation constant of an inhibitor or competing ligand from its target. With `Cc1cc(C)n2nc(N(C)CCN(C)C)c(S(=O)(=O)c3ccccc3)c2n1`, the inhibitory constant (Ki) was 0.489 µM. `Cc1cc(C)n2ncc(S(=O)(=O)c3ccccc3)c2n1`: the Ki stood at 0.561 µM.

Regarding `Cc1cc(C)n2nc(N3CCNCC3)c(S(=O)(=O)c3ccccc3)c2n1`, the Ki turned out to be 1.38 µM. On to `Cc1cc(C)n2nc([S+](C)[O-])c(S(=O)(=O)c3ccccc3)c2n1` (configuration not stated), for which the inhibition constant (Ki) came to 2.96 µM.

For the molecule `Cc1cc(C)n2nc(NCCCN(C)C)c(S(=O)(=O)c3ccccc3)c2n1`, the Ki amounted to 0.764 µM. Then `Cc1cc(C)n2nc(NCCN(C)C)c(S(=O)(=O)c3ccccc3)c2n1`, with 2.6 µM; and `CCSc1nn2c(C)cc(C)nc2c1S(=O)(=O)c1ccccc1`, with 0.00191 µM.
